Test results taken from publication PMC3644855 (Nuclear medicine and biology, 2009).
Several values for one entry are separate records, joined by “and”; a condition that tells them apart may be missing. Equal entries are not always repeated. Where two headings read alike, the source gives them in different places.

Columns and labels:
5-HT1A receptor [1] = target: T1, 5-HT1A receptor (Rattus norvegicus, UniProt P19327); experiment: Brain tissue specific binding ratio [; type: in vivo
T1 sequence (P19327 1-422): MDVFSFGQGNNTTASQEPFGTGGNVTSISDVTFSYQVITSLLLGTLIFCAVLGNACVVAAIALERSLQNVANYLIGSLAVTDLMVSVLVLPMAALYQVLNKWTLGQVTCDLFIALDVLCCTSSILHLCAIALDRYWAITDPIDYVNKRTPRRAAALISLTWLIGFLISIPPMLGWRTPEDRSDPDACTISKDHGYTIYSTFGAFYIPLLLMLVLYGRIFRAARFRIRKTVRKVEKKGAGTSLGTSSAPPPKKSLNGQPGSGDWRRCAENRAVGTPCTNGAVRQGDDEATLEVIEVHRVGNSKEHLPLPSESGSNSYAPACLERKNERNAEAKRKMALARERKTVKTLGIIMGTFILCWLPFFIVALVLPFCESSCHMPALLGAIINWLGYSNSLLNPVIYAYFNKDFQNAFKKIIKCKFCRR
In short: (§1)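 Male Sprague-Dawley rats (220–260 g, 3 per group), awake, got i.v. 0.5–1 mCi 18F-labelled test compound in 100 μL, carrying 1, 11 or 18 nmol unlabelled compound; killed at 5 or 30 min. Dissected brain regions and plasma, spiked with internal standard, homogenized at pH 12.5, extracted with hexane:ethyl acetate (4:1), dried and redissolved in 50% CH3CN. Analysed by UPLC-Q-TOF (positive ESI) against matrix calibration, triplicate. DUR = %ID/g × body weight/100.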

[2] = type: in vivo; conditions: rat i.v., LC/MS
In short: as §1

[3] = type: in vivo; conditions: rat i.v., Radioactivity
In short: (§2)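 Awake male Sprague-Dawley rats (220–260 g, 3 per group) got i.v. 0.5–1 mCi 18F-labelled test compound in 100 μL, containing 1, 11 or 18 nmol unlabelled compound. Killed 5 or 30 min later. Caudate, thalamus, hippocampus, brain stem, cerebellum, cortex and plasma (0.05–0.4 g) weighed and radioactivity-counted. Uptake given as DUR = %ID/g × body weight/100.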

5-HT1A receptor [4] = target: T1, 5-HT1A receptor; experiment: Brain tissue specific binding ratio [; type: in vivo; conditions: rat i.v., Radioactivity
In short: as §2

[5] = rat i.v., 1 nmol, 30 min, LC/MS
[6] = rat i.v., 11 nmol, 30 min, LC/MS
[7] = rat i.v., 18 nmol, 30 min, LC/MS

COc1ccccc1N1CCN(CCN(C(=O)c2ccc(F)cc2)c2ncccn2)CC1 [FPWAY, 4-Fluoro-N-{2-[4-(2-methoxyphenyl)-1-piperazinyl]ethyl}-N-(2-pyrimidinyl)benzamide]
Specific binding ratio [(DURtissue/DURCb)−1] Hippocampus (5-HT1A receptor [1]; rat i.v., 1 nmol, 5 min, LC/MS): 2.30 and 2.30±0.42
Specific binding ratio [(DURtissue/DURCb)−1] brain stem (5-HT1A receptor [1]; rat i.v., 1 nmol, 5 min, LC/MS): 0.75±0.35
Specific binding ratio [(DURtissue/DURCb)−1] caudate (5-HT1A receptor [1]; rat i.v., 1 nmol, 5 min, LC/MS): 0.30±0.13
Specific binding ratio [(DURtissue/DURCb)−1] cortex (5-HT1A receptor [1]; rat i.v., 1 nmol, 5 min, LC/MS): 1.34±0.27
Specific binding ratio [(DURtissue/DURCb)−1] thalamus (5-HT1A receptor [1]; rat i.v., 1 nmol, 5 min, LC/MS): 0.84±0.30
Specific binding ratio [(DURtissue/DURCb)−1] Hippocampus (5-HT1A receptor [1]; [5]): 5.87 and 5.87±0.56
Specific binding ratio [(DURtissue/DURCb)−1] brain stem (5-HT1A receptor [1]; [5]): 1.99±0.53
Specific binding ratio [(DURtissue/DURCb)−1] caudate (5-HT1A receptor [1]; [5]): 0.95±0.06
Specific binding ratio [(DURtissue/DURCb)−1] cortex (5-HT1A receptor [1]; [5]): 2.29±0.06
Specific binding ratio [(DURtissue/DURCb)−1] thalamus (5-HT1A receptor [1]; [5]): 1.58±0.58
Specific binding ratio [(DURtissue/DURCb)−1] Hippocampus (5-HT1A receptor [1]; [6]): 2.43 and 2.43±0.35
Specific binding ratio [(DURtissue/DURCb)−1] brain stem (5-HT1A receptor [1]; [6]): 0.42±0.33
Specific binding ratio [(DURtissue/DURCb)−1] caudate (5-HT1A receptor [1]; [6]): 0.65±0.31
Specific binding ratio [(DURtissue/DURCb)−1] cortex (5-HT1A receptor [1]; [6]): 1.26±0.28
Specific binding ratio [(DURtissue/DURCb)−1] thalamus (5-HT1A receptor [1]; [6]): 0.78±0.29
specific binding ratio hippocampus (5-HT1A receptor [1]; rat i.v., 17 nmol, 30 min, hippocampus, LC/MS): 2.42
Specific binding ratio [(DURtissue/DURCb)−1] Hippocampus (5-HT1A receptor [1]; [7]): 2.42±0.28
Specific binding ratio [(DURtissue/DURCb)−1] brain stem (5-HT1A receptor [1]; [7]): 0.93±0.13
Specific binding ratio [(DURtissue/DURCb)−1] caudate (5-HT1A receptor [1]; [7]): 0.67±0.31
Specific binding ratio [(DURtissue/DURCb)−1] cortex (5-HT1A receptor [1]; [7]): 1.61±0.39
Specific binding ratio [(DURtissue/DURCb)−1] thalamus (5-HT1A receptor [1]; [7]): 0.91±0.14
saturability of binding with increasing mass dose (5-HT1A receptor [1]; rat, 1, 11 and 18 nmol mass doses, hippocampus): demonstrates saturability of binding
DUR Hippocampus ([2]; 1 nmol, 5 min): 4.28 %ID/g * body weight/100 and 4.28±0.35 %ID/g * body weight/100
DUR brain stem ([2]; 1 nmol, 5 min): 2.36±0.35 %ID/g * body weight/100
DUR caudate ([2]; 1 nmol, 5 min): 1.70±0.30 %ID/g * body weight/100
DUR cerebellum ([2]; 1 nmol, 5 min): 1.31±0.21 %ID/g * body weight/100
DUR cortex ([2]; 1 nmol, 5 min): 3.10±0.78 %ID/g * body weight/100
DUR plasma ([2]; 1 nmol, 5 min): 0.49±0.17 %ID/g * body weight/100
DUR thalamus ([2]; 1 nmol, 5 min): 2.39±0.45 %ID/g * body weight/100
DUR Hippocampus ([2]; 1 nmol, 30 min): 2.20 %ID/g * body weight/100 and 2.20±0.38 %ID/g * body weight/100
DUR brain stem ([2]; 1 nmol, 30 min): 0.98±0.05 %ID/g * body weight/100
DUR caudate ([2]; 1 nmol, 30 min): 0.60±0.04 %ID/g * body weight/100
DUR cerebellum ([2]; 1 nmol, 30 min): 0.32±0.08 %ID/g * body weight/100
DUR cortex ([2]; 1 nmol, 30 min): 1.06±0.25 %ID/g * body weight/100
DUR plasma ([2]; 1 nmol, 30 min): 0.21±0.07 %ID/g * body weight/100
DUR thalamus ([2]; 1 nmol, 30 min): 0.81±0.02 %ID/g * body weight/100
DUR Hippocampus ([2]; 11 nmol, 30 min): 0.79 %ID/g * body weight/100 and 0.79±0.08 %ID/g * body weight/100
DUR brain stem ([2]; 11 nmol, 30 min): 0.32±0.05 %ID/g * body weight/100
DUR caudate ([2]; 11 nmol, 30 min): 0.38±0.06 %ID/g * body weight/100
DUR cerebellum ([2]; 11 nmol, 30 min): 0.23±0.03 %ID/g * body weight/100
DUR cortex ([2]; 11 nmol, 30 min): 0.52±0.05 %ID/g * body weight/100
DUR plasma ([2]; 11 nmol, 30 min): 0.13±0.02 %ID/g * body weight/100
DUR thalamus ([2]; 11 nmol, 30 min): 0.41±0.08 %ID/g * body weight/100
hippocampus uptake (DUR) ([2]; 17 nmol, 30 min, hippocampus): 0.53
DUR Hippocampus ([2]; 18 nmol, 30 min): 0.53±0.03 %ID/g * body weight/100
DUR brain stem ([2]; 18 nmol, 30 min): 0.30±0.05 %ID/g * body weight/100
DUR caudate ([2]; 18 nmol, 30 min): 0.25±0.08 %ID/g * body weight/100
DUR cerebellum ([2]; 18 nmol, 30 min): 0.16±0.02 %ID/g * body weight/100
DUR cortex ([2]; 18 nmol, 30 min): 0.41±0.18 %ID/g * body weight/100
DUR plasma ([2]; 18 nmol, 30 min): 0.33±0.11 %ID/g * body weight/100
DUR thalamus ([2]; 18 nmol, 30 min): 0.30±0.04 %ID/g * body weight/100

COc1ccccc1N1CCN(CCN(C(=O)c2ccc(F)cc2)c2ncccn2)CC1 [[^18F]FPWAY, 4-Fluoro-N-{2-[4-(2-methoxyphenyl)-1-piperazinyl]ethyl}-N-(2-pyrimidinyl)benzamide]
DUR Hippocampus ([3]; 1 nmol, 5 min): 4.50 %ID/g * body weight/100 and 4.50±0.41 %ID/g * body weight/100
DUR brain stem ([3]; 1 nmol, 5 min): 2.53±0.48 %ID/g * body weight/100
DUR caudate ([3]; 1 nmol, 5 min): 2.14±0.27 %ID/g * body weight/100
DUR cerebellum ([3]; 1 nmol, 5 min): 1.55±0.24 %ID/g * body weight/100
DUR cortex ([3]; 1 nmol, 5 min): 3.75±0.74 %ID/g * body weight/100
DUR thalamus ([3]; 1 nmol, 5 min): 2.54±0.43 %ID/g * body weight/100
DUR Hippocampus ([3]; 1 nmol, 30 min): 2.34±0.22 %ID/g * body weight/100
DUR brain stem ([3]; 1 nmol, 30 min): 0.78±0.08 %ID/g * body weight/100
DUR caudate ([3]; 1 nmol, 30 min): 0.56±0.01 %ID/g * body weight/100
DUR cerebellum ([3]; 1 nmol, 30 min): 0.36±0.05 %ID/g * body weight/100
DUR cortex ([3]; 1 nmol, 30 min): 1.12±0.18 %ID/g * body weight/100
DUR thalamus ([3]; 1 nmol, 30 min): 0.84±0.06 %ID/g * body weight/100
DUR Hippocampus ([3]; 11 nmol, 30 min): 0.83±0.03 %ID/g * body weight/100
DUR brain stem ([3]; 11 nmol, 30 min): 0.37±0.05 %ID/g * body weight/100
DUR caudate ([3]; 11 nmol, 30 min): 0.30±0.02 %ID/g * body weight/100
DUR cerebellum ([3]; 11 nmol, 30 min): 0.22±0.02 %ID/g * body weight/100
DUR cortex ([3]; 11 nmol, 30 min): 0.50±0.04 %ID/g * body weight/100
DUR thalamus ([3]; 11 nmol, 30 min): 0.38±0.02 %ID/g * body weight/100
DUR Hippocampus ([3]; 18 nmol, 30 min): 0.53±0.02 %ID/g * body weight/100
DUR brain stem ([3]; 18 nmol, 30 min): 0.27±0.03 %ID/g * body weight/100
DUR caudate ([3]; 18 nmol, 30 min): 0.24±0.04 %ID/g * body weight/100
DUR cerebellum ([3]; 18 nmol, 30 min): 0.15±0.01 %ID/g * body weight/100
DUR cortex ([3]; 18 nmol, 30 min): 0.41±0.13 %ID/g * body weight/100
DUR thalamus ([3]; 18 nmol, 30 min): 0.28±0.02 %ID/g * body weight/100
Specific binding ratio [(DURtissue/DURCb)−1] Hippocampus (5-HT1A receptor [4]; 1 nmol, 5 min): 1.95±0.45
Specific binding ratio [(DURtissue/DURCb)−1] brain stem (5-HT1A receptor [4]; 1 nmol, 5 min): 0.63±0.08
Specific binding ratio [(DURtissue/DURCb)−1] caudate (5-HT1A receptor [4]; 1 nmol, 5 min): 0.38±0.06
Specific binding ratio [(DURtissue/DURCb)−1] cortex (5-HT1A receptor [4]; 1 nmol, 5 min): 1.41±0.13
Specific binding ratio [(DURtissue/DURCb)−1] thalamus (5-HT1A receptor [4]; 1 nmol, 5 min): 0.64±0.04
Specific binding ratio [(DURtissue/DURCb)−1] Hippocampus (5-HT1A receptor [4]; 1 nmol, 30 min): 5.38±0.23
Specific binding ratio [(DURtissue/DURCb)−1] brain stem (5-HT1A receptor [4]; 1 nmol, 30 min): 1.12±0.06
Specific binding ratio [(DURtissue/DURCb)−1] caudate (5-HT1A receptor [4]; 1 nmol, 30 min): 0.53±0.17
Specific binding ratio [(DURtissue/DURCb)−1] cortex (5-HT1A receptor [4]; 1 nmol, 30 min): 2.04±0.18
Specific binding ratio [(DURtissue/DURCb)−1] thalamus (5-HT1A receptor [4]; 1 nmol, 30 min): 1.29±0.13
Specific binding ratio [(DURtissue/DURCb)−1] Hippocampus (5-HT1A receptor [4]; 11 nmol, 30 min): 2.72±0.37
Specific binding ratio [(DURtissue/DURCb)−1] brain stem (5-HT1A receptor [4]; 11 nmol, 30 min): 0.68±0.14
Specific binding ratio [(DURtissue/DURCb)−1] caudate (5-HT1A receptor [4]; 11 nmol, 30 min): 0.33±0.06
Specific binding ratio [(DURtissue/DURCb)−1] cortex (5-HT1A receptor [4]; 11 nmol, 30 min): 1.26±0.11
Specific binding ratio [(DURtissue/DURCb)−1] thalamus (5-HT1A receptor [4]; 11 nmol, 30 min): 0.70±0.12
Specific binding ratio [(DURtissue/DURCb)−1] Hippocampus (5-HT1A receptor [4]; 18 nmol, 30 min): 2.57±0.21
Specific binding ratio [(DURtissue/DURCb)−1] brain stem (5-HT1A receptor [4]; 18 nmol, 30 min): 0.85±0.26
Specific binding ratio [(DURtissue/DURCb)−1] caudate (5-HT1A receptor [4]; 18 nmol, 30 min): 0.63±0.34
Specific binding ratio [(DURtissue/DURCb)−1] cortex (5-HT1A receptor [4]; 18 nmol, 30 min): 1.81±0.83
Specific binding ratio [(DURtissue/DURCb)−1] thalamus (5-HT1A receptor [4]; 18 nmol, 30 min): 0.90±0.13
